Data: article PMC11325413 (ACS Omega, 2024)

What was measured:
[1] = test system: A-549; assay: Cytotoxicity assay, lung cancer cell line; type: cell-based; conditions: Homo sapiens, A549, read-out: cytotoxic activity IC50 ± SEM, A-549
Outline: (§1)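 Cytotoxicity of test compound was measured by MTT assay in a panel of four human cancer cell lines, with IC50 derived from the viability read-out.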

[2] = test system: four human cancer cell lines (A-549, MCF-7, Panc-1, HT-29); assay: Cytotoxicity assay, average over the four cancer cell lines; type: cell-based; conditions: read-out: cytotoxic activity average IC50 (GI50)
[3] = test system: MCF-7; assay: Cytotoxicity assay, breast cancer cell line; type: cell-based; conditions: Homo sapiens, MCF7, read-out: cytotoxic activity IC50 ± SEM, MCF-7
Outline: as §1

[4] = test system: HT-29; assay: Cytotoxicity assay, colon cancer cell line; type: cell-based; conditions: Homo sapiens, HT-29, read-out: cytotoxic activity IC50 ± SEM, HT-29
Outline: as §1

[5] = test system: Panc-1; assay: Cytotoxicity assay, pancreatic cancer cell line; type: cell-based; conditions: Homo sapiens, PANC-1, read-out: cytotoxic activity IC50 ± SEM, Panc-1
Outline: as §1

[6] = target: EGFR (Homo sapiens, UniProt P00533); assay: EGFR-TK inhibitory assay; type: biochemical
[7] = target: VEGFR-2 (Homo sapiens, UniProt P35968); assay: VEGFR-2 inhibitory kinase assay; type: biochemical
[8] = test system: MCF-10A cells; assay: Cell viability assay; type: cell-based, human; conditions: 50 μM doses
Outline: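 Normal human mammary gland epithelial MCF-10A cells were incubated with test compound for 4 days, and viability was read by MTT assay.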

[9] = test system: caspase 6; assay: Apoptosis marker immunoassay in A-549: caspase 6; type: cell-based, human; conditions: A-549 cells
Outline: (§2)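 Sandwich immunoassay quantifying pro-apoptotic (p53, BAX, caspase 3, caspase 6) and antiapoptotic (BCL-2, CK-18) proteins in human lung A-549 cells treated with test compound. Levels are expressed as fold change relative to untreated control cells, as mean ± SD of three independent experiments.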

[10] = test system: BAX; assay: Apoptosis marker immunoassay in A-549: BAX; type: cell-based, human; conditions: A-549 cells
Outline: as §2

[11] = test system: caspase 3; assay: Apoptosis marker immunoassay in A-549: caspase 3; type: cell-based, human; conditions: A-549 cells
Outline: as §2

[12] = test system: p53; assay: Apoptosis marker immunoassay in A-549: p53; type: cell-based, human; conditions: A-549 cells
Outline: as §2

[13] = test system: CK-18; assay: Apoptosis marker immunoassay in A-549: CK-18; type: cell-based, human; conditions: A-549 cells
Outline: as §2

Chain of VEGFR-2 (P35968 20-1356): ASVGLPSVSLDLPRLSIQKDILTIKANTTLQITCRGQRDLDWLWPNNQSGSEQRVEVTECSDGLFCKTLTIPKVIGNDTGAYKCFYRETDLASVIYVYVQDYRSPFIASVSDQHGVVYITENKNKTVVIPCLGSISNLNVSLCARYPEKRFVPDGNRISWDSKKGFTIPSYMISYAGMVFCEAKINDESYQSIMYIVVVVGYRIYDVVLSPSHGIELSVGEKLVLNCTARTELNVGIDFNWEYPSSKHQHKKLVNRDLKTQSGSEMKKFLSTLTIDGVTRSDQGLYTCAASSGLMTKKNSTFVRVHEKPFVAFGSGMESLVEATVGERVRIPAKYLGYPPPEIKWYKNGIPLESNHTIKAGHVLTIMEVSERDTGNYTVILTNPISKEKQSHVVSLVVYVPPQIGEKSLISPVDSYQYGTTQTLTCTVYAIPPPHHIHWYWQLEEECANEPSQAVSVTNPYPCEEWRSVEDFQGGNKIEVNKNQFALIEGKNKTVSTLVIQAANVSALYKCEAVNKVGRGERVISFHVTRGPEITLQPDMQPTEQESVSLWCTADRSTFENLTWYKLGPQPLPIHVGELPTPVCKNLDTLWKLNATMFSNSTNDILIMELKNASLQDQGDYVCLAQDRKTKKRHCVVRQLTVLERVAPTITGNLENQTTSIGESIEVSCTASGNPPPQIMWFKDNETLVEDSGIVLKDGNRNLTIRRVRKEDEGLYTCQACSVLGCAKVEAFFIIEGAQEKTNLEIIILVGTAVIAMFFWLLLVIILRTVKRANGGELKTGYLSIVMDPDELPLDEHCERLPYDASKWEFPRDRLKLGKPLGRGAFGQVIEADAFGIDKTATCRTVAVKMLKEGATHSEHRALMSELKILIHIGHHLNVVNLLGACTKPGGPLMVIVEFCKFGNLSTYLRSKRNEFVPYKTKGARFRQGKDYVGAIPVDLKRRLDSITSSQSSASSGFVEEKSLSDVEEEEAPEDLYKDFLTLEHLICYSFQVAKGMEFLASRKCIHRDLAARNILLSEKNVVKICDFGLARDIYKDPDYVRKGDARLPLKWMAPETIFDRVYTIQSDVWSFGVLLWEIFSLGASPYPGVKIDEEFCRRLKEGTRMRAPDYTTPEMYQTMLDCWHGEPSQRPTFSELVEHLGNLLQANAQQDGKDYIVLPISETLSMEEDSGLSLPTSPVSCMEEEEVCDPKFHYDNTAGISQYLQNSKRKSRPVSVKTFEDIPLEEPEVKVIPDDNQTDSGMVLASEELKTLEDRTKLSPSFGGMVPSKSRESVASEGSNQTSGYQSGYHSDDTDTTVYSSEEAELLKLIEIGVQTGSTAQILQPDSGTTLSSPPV
Chain of EGFR (P00533 669-1210): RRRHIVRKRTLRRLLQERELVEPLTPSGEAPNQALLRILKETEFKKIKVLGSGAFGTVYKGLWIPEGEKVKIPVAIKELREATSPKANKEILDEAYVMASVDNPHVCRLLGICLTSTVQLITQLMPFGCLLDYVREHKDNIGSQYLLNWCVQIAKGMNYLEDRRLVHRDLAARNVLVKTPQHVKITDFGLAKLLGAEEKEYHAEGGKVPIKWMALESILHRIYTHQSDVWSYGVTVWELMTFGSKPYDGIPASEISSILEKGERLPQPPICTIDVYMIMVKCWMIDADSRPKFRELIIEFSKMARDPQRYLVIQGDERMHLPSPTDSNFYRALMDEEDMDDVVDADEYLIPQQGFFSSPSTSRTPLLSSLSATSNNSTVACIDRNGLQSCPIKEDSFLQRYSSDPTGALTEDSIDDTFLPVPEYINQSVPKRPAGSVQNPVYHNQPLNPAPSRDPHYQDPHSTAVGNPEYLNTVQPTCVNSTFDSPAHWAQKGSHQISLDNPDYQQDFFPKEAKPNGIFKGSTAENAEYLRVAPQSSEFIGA

SMILES: COc1cc(C2NC(=S)NC(C)=C2C(=O)OC(C)C)ccc1O (stereo not shown) [Compound 4, Isopropyl 4-(4-Hydroxy-3-methoxyphenyl)-6-methyl-2-thioxo-1,2,3,4-tetrahydropyrimidine-5-carboxylate]
- IC50 [1]: 47 ± 4 nM
- IC50 [2]: 49 nM
- IC50 [3]: 50 ± 5 nM
- IC50 [4]: 49 ± 4 nM
- IC50 [5]: 48 ± 4 nM

SMILES: COc1ccc(C2NC(=S)NC(C)=C2C(=O)OC(C)C)cc1OC (stereo not shown) [Compound 5, Isopropyl 4-(3,4-Dimethoxyphenyl)-6-methyl-2-thioxo-1,2,3,4-tetrahydropyrimidine-5-carboxylate]
- IC50 [1]: 67 ± 6 nM
- IC50 [2]: 68 nM
- IC50 [3]: 71 ± 6 nM
- IC50 [4]: 70 ± 6 nM
- IC50 [5]: 68 ± 6 nM

SMILES: COc1cc(C2NC(=S)NC(C)=C2C(=O)OC(C)C)cc(OC)c1OC (stereo not shown) [Compound 6, Isopropyl 6-Methyl-2-thioxo-4-(3,4,5-trimethoxyphenyl)-1,2,3,4-tetrahydropyrimidine-5-carboxylate]
- IC50 [6]: 98 ± 6 nM
- IC50 [1]: 42 ± 4 nM
- IC50 [2]: 45 nM
- IC50 [3]: 46 ± 4 nM
- IC50 [7]: 5.3 ± 0.05 nM
- IC50 [4]: 47 ± 4 nM
- IC50 [5]: 44 ± 4 nM

SMILES: CC1=C(C(=O)OC(C)C)C(c2cccc(O)c2)NC(=S)N1 (stereo not shown) [Compound 7, Isopropyl 4-(3-Hydroxyphenyl)-6-methyl-2-thioxo-1,2,3,4-tetrahydropyrimidine-5-carboxylate]
- IC50 [1]: 70 ± 7 nM
- IC50 [2]: 71 nM
- IC50 [3]: 74 ± 7 nM
- IC50 [4]: 73 ± 7 nM
- IC50 [5]: 72 ± 7 nM

SMILES: CC1=C(C(=O)OC(C)C)C(c2ccc(O)cc2)NC(=S)N1 (stereo not shown) [Compound 8, Isopropyl 4-(4-Hydroxyphenyl)-6-methyl-2-thioxo-1,2,3,4-tetrahydropyrimidine-5-carboxylate]
- IC50 [1]: 64 ± 6 nM
- IC50 [2]: 67 nM
- IC50 [3]: 68 ± 6 nM
- IC50 [4]: 68 ± 6 nM
- IC50 [5]: 67 ± 6 nM

SMILES: COc1cc(C2NC(=O)NC(C)=C2C(=O)OC(C)C)ccc1O (stereo not shown) [Compound 9, Isopropyl 4-(4-Hydroxy-3-methoxyphenyl)-6-methyl-2-oxo-1,2,3,4-tetrahydropyrimidine-5-carboxylate]
- IC50 [1]: 74 ± 7 nM
- IC50 [2]: 76 nM
- IC50 [3]: 79 ± 7 nM
- IC50 [4]: 77 ± 7 nM
- IC50 [5]: 75 ± 7 nM

SMILES: COc1ccc(C2NC(=O)NC(C)=C2C(=O)OC(C)C)cc1OC (stereo not shown) [Compound 10, Isopropyl 4-(3,4-Dimethoxyphenyl)-6-methyl-2-oxo-1,2,3,4-tetrahydropyrimidine-5-carboxylate]
- IC50 [1]: 52 ± 5 nM
- IC50 [2]: 53 nM
- IC50 [3]: 55 ± 5 nM
- IC50 [4]: 54 ± 5 nM
- IC50 [5]: 52 ± 5 nM

SMILES: COc1cc(C2NC(=O)NC(C)=C2C(=O)OC(C)C)cc(OC)c1OC (stereo not shown) [Compound 11, Isopropyl 6-Methyl-2-oxo-4-(3,4,5-trimethoxyphenyl)-1,2,3,4-tetrahydropyrimidine-5-carboxylate]
- IC50 [1]: 56 ± 5 nM
- IC50 [2]: 57 nM
- IC50 [3]: 58 ± 5 nM
- IC50 [4]: 59 ± 5 nM
- IC50 [5]: 56 ± 5 nM

SMILES: CC1=C(C(=O)OC(C)C)C(c2cccc(O)c2)NC(=O)N1 (stereo not shown) [Compound 12, Isopropyl 4-(3-Hydroxyphenyl)-6-methyl-2-oxo-1,2,3,4-tetrahydropyrimidine-5-carboxylate]
- effect on nontumor cells MCF-10A [8]: no effect
- IC50 [6]: 87 ± 5 nM
- caspase 6 elevation compared to control untreated cells [9]: 9.65 fold
- IC50 [1]: 36 ± 3 nM
- IC50 [2]: 37 nM
- IC50 [3]: 38 ± 3 nM
- BAX elevation compared to control untreated cells [10]: 13.95 fold
- IC50 [7]: 4.2 ± 0.04 nM
- caspase 3 elevation compared to control untreated cells [11]: 8.20 fold
- IC50 [4]: 38 ± 3 nM
- IC50 [5]: 36 ± 3 nM
- p53 elevation compared to control untreated cells [12]: 4.75 fold

SMILES: CC1=C(C(=O)OC(C)C)C(c2ccc(O)cc2)NC(=O)N1 (stereo not shown) [Compound 13, Isopropyl 4-(4-Hydroxyphenyl)-6-methyl-2-oxo-1,2,3,4-tetrahydropyrimidine-5-carboxylate]
- IC50 [1]: 62 ± 6 nM
- IC50 [2]: 62 nM
- IC50 [3]: 64 ± 6 nM
- IC50 [4]: 64 ± 6 nM
- IC50 [5]: 61 ± 6 nM

SMILES: COc1ccc(C2NC(=O)NC(C)=C2C(=O)OC(C)C)cc1O (stereo not shown) [Compound 14, Isopropyl 4-(3-Hydroxy-4-methoxyphenyl)-6-methyl-2-oxo-1,2,3,4-tetrahydropyrimidine-5-carboxylate]
- IC50 [6]: 92 ± 5 nM
- CK 18 protein expression level compared to control untreated cells [13]: 0.40 folds
- caspase 6 elevation compared to control untreated cells [9]: 8.50 fold
- IC50 [1]: 40 ± 4 nM
- IC50 [2]: 41 nM
- IC50 [3]: 44 ± 4 nM
- BAX elevation compared to control untreated cells [10]: 11.50 fold
- IC50 [7]: 4.7 ± 0.04 nM
- caspase 3 elevation compared to control untreated cells [11]: 7.40 fold
- IC50 [4]: 43 ± 4 nM
- IC50 [5]: 42 ± 4 nM
- p53 elevation compared to control untreated cells [12]: 3.10 fold

SMILES: COc1cc(C2NC(=O)NC(C)=C2C(=O)OC(C)C)ccc1OCc1ccccc1 (stereo not shown) [Compound 15, Isopropyl 4-[4-(Benzyloxy)-3-methoxyphenyl]-6-methyl-2-oxo-1,2,3,4-tetrahydropyrimidine-5-carboxylate]
- effect on nontumor cells MCF-10A [8]: no effect
- IC50 [6]: 84 ± 5 nM
- CK 18 protein expression level compared to control untreated cells [13]: 0.60 folds
- caspase 6 elevation compared to control untreated cells [9]: 9.80 fold
- IC50 [1]: 33 ± 3 nM
- IC50 [2]: 35 nM
- IC50 [3]: 36 ± 3 nM
- BAX elevation compared to control untreated cells [10]: 14.50 fold
- IC50 [7]: 3.5 ± 0.03 nM
- caspase 3 elevation compared to control untreated cells [11]: 8.70 fold
- IC50 [4]: 36 ± 3 nM
- IC50 [5]: 34 ± 3 nM
- p53 elevation compared to control untreated cells [12]: 5.90 fold

SMILES: C#Cc1cccc(Nc2ncnc3cc(OCCOC)c(OCCOC)cc23)c1 [erlotinib, reference compound]
- IC50 [1]: 30 ± 3 nM
- IC50 [3]: 40 ± 3 nM
- IC50 [4]: 30 ± 3 nM
- IC50 [5]: 30 ± 3 nM
